Source: PubChem BioAssay
CSC inhib – cancer stem cell viability inhibitors, primary screen, luminescence; cancer stem cell-like cells viability; inhibition, % at 7.5 µM; actives 1.1% (n = 300,000); AID 2717, 2010; in the data active = inhibition above about 75%; tested in HMLE shEcad cells
Beta apoptosis – inhibitors of cytokine-induced beta cell apoptosis, primary screen, luminescence; actives 0.8% (n = 300,000); INS-1E cytokine-induced death, ATP luminescence, 48 h; percent of positive-control rescue, neutral wells zero; AID 435005, 2010; protection from apoptosis, % (no concentration beside the values);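 active = Every replicate reaches about 75%, or at least half do and their mean reaches it too, limit read from the data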;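 note: higher means more ATP so stronger rescue from cytokine killing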
T cruzi inh – inhibitors of intracellular T. cruzi growth, primary screen, luminescence, NIH3T3 host cells | inhibition, % (no concentration beside the values) | AID 1885, 2009 | T. cruzi beta-gal in NIH3T3, 90 h | actives 1.4% (n = 300,000);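 active = mean inhibition across valid replicates above about 55%, limit read from the data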;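 note: signal also drops with host cell toxicity which is not excluded here; higher percent means less beta-gal luminescence so fewer parasites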
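Assay system: NIH/3T3 host cells with β-galactosidase reporter T. cruzi; input: 5,000 host fibroblasts per well; compound: single 50 nL compound addition per well in DMSO; timing: ≥90 h infection period, 3 h prior cell attachment; measured by: GalScreen β-gal luminescence, detergent lysis, 60 min; evaluation: percent inhibition of parasite-derived β-gal signal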
PfHsp90 yeast 2 – growth inhibition of PfHsp90-expressing yeast, primary screen, antimalarial PfHsp90 inhibitor project, S. cerevisiae, BacTiter-Glo luminescence, single point, set 2; BacTiter-Glo ATP, 48 h; yeast lacking PDR1 and PDR3 efflux regulators; inhibition, % at 9.4 µM; actives 0.32% (n = 310,000);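 active = every replicate shows inhibition above about 80%, whatever the replicate mean, limit read from the data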
SKKanGAS inh – S. pyogenes SKKanGAS growth inhibitors in kanamycin, primary screen, streptokinase expression inhibitor project, SKKanGAS strain, BacTiter-Glo luminescence; inhibition, % at 7.5 µM; actives 1.3% (n = 300,000); 6 h;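 active = mean replicate score, as percent of positive control median, at least 50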;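 note: strain carries kanamycin resistance gene driven by streptokinase promoter and grows in 40 µg/ml kanamycin; loss of luminescence reflects streptokinase promoter inhibition or plain growth inhibition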
HIF act – HIF pathway transcriptional activators, primary screen, cell-based, U2OS HRE-luciferase, luminescence | activation, % at 7.5 µM (by protocol) | U2OS HRE-luciferase reporter; normalized: DMSO 0%, desferrioxamine 100% | actives 0.32% (n = 300,000) | AID 1910, 2009;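 active = mean activation of at least 10% of the iron chelator positive control signal, with at least half of replicates also reaching 10%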
Of the large screens only hits and unclear results are named; the others gave an inactive call. Only some compounds are listed: those with a hit (about 3.6% of all), similar ones and a draw of the others.

COC(=O)N=Nc1c(O)n(Cc2ccccc2)c2ccccc12	none
Cc1cc(OCCCn2ccnc2)cc(C)c1Cl	T cruzi inh 59.5
Cn1ncc2c(=S)nc(Cl)[nH]c21	none (no result: CSC inhib, Beta apoptosis, T cruzi inh, SKKanGAS inh, HIF act)
COc1ccc(-c2sc3ccccc3c2/C=C/c2ccc(OC)c(OC)c2)cc1	none (no result: CSC inhib, T cruzi inh, SKKanGAS inh, HIF act)
Cc1ncoc1C(=O)Nc1ncc([N+](=O)[O-])s1	none
Cc1ccc(OCC(=O)Nc2cc(S(=O)(=O)N3CCCCC3)ccc2N2CCN(C)CC2)c(C)c1	T cruzi inh 59.9 (no result: PfHsp90 yeast 2)
CCOc1ccccc1NC(=O)c1nc(S(=O)(=O)Cc2ccccc2)ncc1Cl	SKKanGAS inh 58.6 (no result: CSC inhib, Beta apoptosis)
O=C(CSc1ccc2ccccc2c1)N1CCN(c2ccc(O)cc2)CC1	CSC inhib 91.4 (no result: HIF act)
Cc1ccc(NC(=O)CN(C)C(=O)Cn2ncc(Cl)c(Cl)c2=O)cc1	CSC inhib 110.2
Cc1ccc(-n2nnnc2SCC(=O)c2cc(C)n(CC3CCCO3)c2C)cc1 (stereo not drawn)	T cruzi inh 58
O=C(NC1=C(Nc2ccc(F)cc2)C(=O)c2ccccc2C1=O)c1ccc(Cl)cc1	Beta apoptosis 87, SKKanGAS inh 51
COC(=O)C1CCCCN1C(=O)c1cc(COc2cccc3cccnc23)on1 (stereo not drawn)	none
Cc1ccc(C)c(NC(=O)CSc2ncnc3nc[nH]c23)c1	none
Cc1cccc(C)c1Nc1c(-c2ccccn2)nc2ccccn12	T cruzi inh 61, SKKanGAS inh 97, HIF act 28
COCCC1CCCCN1C(=O)c1cc(COc2cccc(C(C)=O)c2)on1 (stereo not drawn)	none
COCCCn1c(SCCc2ccccc2)nc2cc(OC)c(OC)cc2c1=N	CSC inhib 83
COc1cnc(-c2ccccn2)nc1Oc1ccccc1	SKKanGAS inh 57 (no result: Beta apoptosis)
O=C1NC(=O)c2cc(Br)cc3cccc1c23	none (no result: Beta apoptosis)
COc1ccc(C(=O)NCCCNC(=O)c2cccnc2)cc1Br	none
CCc1nn2c(=O)c(S(=O)(=O)Nc3ccc(C(C)C)cc3)c(C)nc2s1	none (no result: T cruzi inh, SKKanGAS inh, HIF act)
Cc1ccc(C)c(N2CCN(CC(=O)Nc3ccc([N+](=O)[O-])cc3C(=O)Nc3ccccc3F)CC2)c1	T cruzi inh 70.6
CN(CCC#N)C(=O)c1cc2c(Cl)nc3ccccc3c2s1	none
CCc1nnc(NC(=O)c2ccc(S(=O)(=O)N(CC(C)C)CC(C)C)cc2)o1	none (no result: CSC inhib, T cruzi inh, SKKanGAS inh, HIF act)
CC(=O)c1ccc(S(=O)(=O)N(C)CCCC(=O)N(C)Cc2c(F)cccc2Cl)cc1	none
CC(=O)c1ccc(N2CCN(S(=O)(=O)c3ccc4c(c3)CC(C)N4C(C)=O)CC2)cc1 (stereo not drawn)	Beta apoptosis 91
Cc1cc(=O)[nH]c(SCC(=O)/C=C2\N(C)c3ccccc3C2(C)C)n1	Beta apoptosis 116.6
CCOC(=O)CC1CCCCN1C(=O)c1cc(COc2cccc3cnccc23)on1 (stereo not drawn)	Beta apoptosis 96.2
CC(C)C(=O)Nc1cccc(COc2ccccc2CN(Cc2ccccc2)C(=O)OC(C)(C)C)c1	none (no result: CSC inhib, Beta apoptosis, T cruzi inh, SKKanGAS inh, HIF act)
OCCOc1ccc(CN2CCCC(N3CCN(c4ccc(F)cc4)CC3)C2)cc1 (stereo not drawn)	none (no result: Beta apoptosis)
Cc1ccc(CNC(=O)CCC2CCCN(Cc3cccc4ncccc34)C2)o1 (stereo not drawn)	T cruzi inh 66.5
O=C(CCCC(=O)OCC(=O)c1ccc(Cl)cc1)NC1CCCCC1	none
CCCCNc1c(-c2ccc(SC3CCCCC3)c(OC)c2)nc2ccc(Cl)cn12	T cruzi inh 69.6
CC(C)(C)c1ccc(O)c(O)c1	CSC inhib 86 (no result: T cruzi inh, SKKanGAS inh, HIF act)
COc1ccc(NS(=O)(=O)c2ccc(OC)c(N(C)S(=O)(=O)c3ccc(Cl)cc3)c2)cc1	Beta apoptosis 101
C=CCn1c(SCC(=O)N(CCOC)c2c(N)n(CC(C)C)c(=O)[nH]c2=O)nc2ccccc21	none (no result: Beta apoptosis, PfHsp90 yeast 2)
CC(=O)OCCCNc1cc(Sc2ccc(C)cc2)c2nonc2c1[N+](=O)[O-]	HIF act 9.9
O=C(O)c1ccccc1NSc1ccccc1[N+](=O)[O-]	none
Cc1ccc(Nc2c(-c3ccccn3)nc3cccc(C)n23)cc1	CSC inhib inconclusive, Beta apoptosis 117, T cruzi inh 59, SKKanGAS inh 102, HIF act 56
COc1ccc(/C(N)=N/OC(=O)c2cccs2)cc1	none
CCn1c(=O)c(C(=O)Nc2nc3ccccc3[nH]2)c(O)c2ccccc21	Beta apoptosis 118, SKKanGAS inh 103
COc1ccc(C(=O)COC(=O)[C@@H](NS(=O)(=O)c2ccccc2)C(C)C)cc1	none (no result: T cruzi inh, PfHsp90 yeast 2, SKKanGAS inh, HIF act)
CCC(C)(C)NC(=O)C(c1ccc(F)cc1)N(Cc1cccs1)C(=O)c1cnccn1 (stereo not drawn)	none (no result: Beta apoptosis)
CCN1C(=O)Cc2cc(S(=O)(=O)NCCc3ccccc3)ccc21	none
COCc1c(C(=O)N/N=C(\C)c2ccc(Cl)s2)nnn1-c1nonc1N	HIF act 29.2 (no result: CSC inhib)
COc1ccc(C(NC(C)=O)c2cc(Cl)c3cccnc3c2O)cc1 (stereo not drawn)	CSC inhib 107, Beta apoptosis 95, T cruzi inh 63, SKKanGAS inh 53
COc1cc(C[C@H](C)[C@H](C)Cc2ccc3c(c2)OCO3)ccc1O	CSC inhib 126.5
O=c1cc(N2CCN(c3cccc(Cl)c3)CC2)[nH]c(=O)n1C1CCCCC1	Beta apoptosis 88.6
COc1ccc(CCN(C)CC(=O)Nc2c(C)cc(C)cc2C)cc1OC	T cruzi inh 61
CSc1ccc(/C=N/Nc2nc(C)cc(=O)[nH]2)cc1	none
CCn1cc(C(=O)O)c(=O)c2cc(F)c(N3CCN(S(=O)(=O)c4ccc(NC(C)=O)cc4)CC3)cc21	SKKanGAS inh 53
OCCNc1nc(Nc2ccc(Br)cc2)nc2ccccc12	T cruzi inh 62.0 (no result: PfHsp90 yeast 2)
O=C1C=C(Nc2ccc(O)cc2)C(=O)c2ccccc21	CSC inhib 105, Beta apoptosis 100
c1ccc(COc2ccc(OCCN3CCCC3)cc2)cc1	T cruzi inh 55.2
